Compound activity as filed in PubChem BioAssay.
Rows were chosen to be rich in hits. Some 4.1% of all compounds tested hit in one or more screens of this group.
AHR activator: AHR activators, primary screen, cell-based, luminescence, luciferase reporter, human; Aryl hydrocarbon receptor (Homo sapiens), P35869; AHR-responsive luciferase reporter cells; activation, % at 5 µM; actives 2.5% (n = 320,000); in the data active = activation above about 47%;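 note: 0% = vehicle wells and 100% = reference agonist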
Target sequence (P35869 whole entry, looked up): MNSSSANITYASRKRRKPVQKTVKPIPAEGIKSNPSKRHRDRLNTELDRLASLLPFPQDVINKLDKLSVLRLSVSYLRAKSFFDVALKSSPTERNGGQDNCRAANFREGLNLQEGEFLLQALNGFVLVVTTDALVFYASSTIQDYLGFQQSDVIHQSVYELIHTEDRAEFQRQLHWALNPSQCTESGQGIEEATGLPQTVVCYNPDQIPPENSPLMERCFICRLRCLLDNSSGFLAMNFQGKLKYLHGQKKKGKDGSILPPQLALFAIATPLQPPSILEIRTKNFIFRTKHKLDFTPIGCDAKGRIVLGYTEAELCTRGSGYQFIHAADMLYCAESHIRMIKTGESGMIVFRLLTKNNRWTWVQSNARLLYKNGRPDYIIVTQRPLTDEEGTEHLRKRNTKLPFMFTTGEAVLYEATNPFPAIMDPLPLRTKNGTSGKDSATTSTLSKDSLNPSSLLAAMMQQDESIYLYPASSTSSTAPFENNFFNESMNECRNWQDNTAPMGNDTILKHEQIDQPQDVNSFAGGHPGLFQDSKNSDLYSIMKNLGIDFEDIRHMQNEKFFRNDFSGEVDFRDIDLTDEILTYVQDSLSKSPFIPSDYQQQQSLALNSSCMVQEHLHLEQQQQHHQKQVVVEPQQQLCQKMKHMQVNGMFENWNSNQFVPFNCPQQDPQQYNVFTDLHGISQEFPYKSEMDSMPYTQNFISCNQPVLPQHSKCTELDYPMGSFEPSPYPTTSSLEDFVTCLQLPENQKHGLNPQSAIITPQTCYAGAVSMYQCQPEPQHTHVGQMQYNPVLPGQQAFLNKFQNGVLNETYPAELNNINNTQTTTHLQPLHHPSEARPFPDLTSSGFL
Efflux pump mplx: inhibitors of Candida efflux pumps in yeast, primary screen, S. cerevisiae, Nile Red, multiplex; S. cerevisiae Candida pump triplex; inhibition, % at 10 µM; actives 0.44% (n = 330,000);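 active = plate passing quality check with inhibition over a set limit, or well fluorescence over plate mean plus 4 SD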;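 note: Nile Red retained in pooled yeast measured as flow cytometry median fluorescence; 0% = buffer negative control and 100% = Enniatin B positive control; higher means more Nile Red kept so more efflux inhibition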
TbMetRS inhib: T. brucei MetRS inhibitors, primary screen, biochemical, luminescence; methionyl-tRNA synthetase (Trypanosoma brucei brucei); purified T. brucei MetRS, ATP depletion, Kinase-Glo luminescence; inhibition, % at 11.9 µM; actives 0.4% (n = 360,000); AID 624268, 2012;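 active = inhibition above a per-plate cutoff of the control wells' mean inhibition plus 3 SD, cut at about 5.5% in these data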;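 note: 0% = DMSO wells median and 100% = median of wells with control inhibitor compound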
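technique = Kinase-Glo luminescence, ATP depletion format | system = purified MetRS (methionyl-tRNA synthetase) enzyme from Trypanosoma brucei | timing = 15 min preincubation, 2 h reaction, all 25 °C | evaluation = percent inhibition versus plate control medians | dosing = single dose, 11.9 µM final nominal, 0.9% final DMSO | also added = substrates ATP, L-methionine and bulk Escherichia coli tRNA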
TAG inh: inhibitors of triacylglycerol accumulation, primary screen, cell-based, uHTS, fluorescence, H9c2; H9c2 cells, Nile Red lipid (TAG) fluorescence; cells loaded with 200 µM oleic acid; inhibition, % at 12.5 µM; actives 0.66% (n = 230,000);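 active = pattern-corrected inhibition of lipid staining of at least 50% with the nuclear-stain viability signal not falling by more than 50%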;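 note: 0% = DMSO wells and 100% = triacsin C control wells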
SMARCA2 activ: SMARCA2 (BRM) function activators, primary screen, cell-based, luminescence, high throughput | MG213 cells, MMTV-luciferase reporter, dexamethasone, overnight | activation, % at 9.1 µM | actives 1% (n = 370,000); in the data active = activation above about 7.8%;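 note: 0% = vehicle wells and 100% = reference activator wells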
SMARCA2 act conf: SMARCA2 (BRM) function activators, confirmation, cell-based, luminescence, triplicate | shares compounds with SMARCA2 activ | MG213 cells, MMTV-luciferase with dexamethasone, overnight; MG213 cells expressing E1A, Rb sequestered; DMSO wells 0%, reference activator 100% | activation, % at 9.1 µM | actives 30% (n = 3,500) | AID 652260, 2013;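 active = activation above its plate's cutoff, the mean activation of tested wells plus 3 SD, cut at about 7.9% in these data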
GAL4-VP16 Luc: GAL4-VP16 luciferase reporter activation, counter-screen for SMARCA2 (BRM) activator project, cell-based, pG5luc, luminescence, high throughput; shares compounds with SMARCA2 activ; HEK293 GAL4-VP16 pG5luc reporter; scaled: DMSO wells 0%, SAHA wells 100%; activation, % at 9.1 µM; actives 41% (n = 3,500);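 active = activation above the solvent-only control well mean plus 3 SD, averaged across control plates, cut at about 5.2% in these data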
* hit, by the source's call; x = no result shown.

SMILES | AHR activator | Efflux pump mplx | TbMetRS inhib | TAG inh | SMARCA2 activ | SMARCA2 act conf | GAL4-VP16 Luc
O=C(CSc1nnc(-c2cccnc2)n1-c1ccc(Cl)cc1)Nc1ccc(S(=O)(=O)Nc2nccs2)cc1 | x | x | x | x | -3.3 | x | x
CN(C)c1cccc(CNC(=O)c2csc([C@@H]3O[C@H](CO)[C@@H](O)[C@H]3O)n2)c1 | x | x | 0.4 | -23.9 | 8.3* | -4.4 | -0.5
O=C(/C=C/c1ccccc1)Nc1cccnc1Cl | 20.3 | 0.0 | 0.7 | -6.2 | 7.2 | x | x
Cn1c2ccccc2c(=O)c2ccc(C#CC3(N)CCCCC3)cc21 | 31.8 | 0.0 | -0.1 | 21.4 | 19.0* | 43.8* | 19.2*
CSc1nc(-c2ccccc2)nc(N2CCCC2)c1C(C)=O | 40.9 | 0.0 | -0.1 | x | 2.6 | x | x
Cc1ccc(NCCC(=O)c2cccc([N+](=O)[O-])c2)c(C)c1 | 20.4 | -0.1 | 0.0 | x | 8.6* | 7.4 | 3.4
CC1CCN(c2nc3ccc(C(=O)NCCCN4CCCCC4)cc3s2)CC1 | -10.7 | 0.2 | -0.1 | 12.2 | 12.3* | 4.1 | 17.3*
Cc1nc(N2CCOCC2)nc(Oc2ccccc2)c1[N+](=O)[O-] | 3.9 | 0.0 | -0.6 | 7.0 | 10.6* | 1.0 | -1.6
Cc1ccccc1NC(=O)N(C)[C@H]1C[C@H]2c3[nH]c4c(-c5ccc6c(c5)OCO6)cccc4c3CCN2C(=O)[C@H]1[C@H](C)O | x | x | x | x | 1.0 | x | x
C[C@@H]1COc2cc(Br)ccc2S(=O)(=O)N1Cc1cn(Cc2ccc(F)cc2)nn1 | x | x | x | x | -2.2 | x | x
O=S1(=O)c2c(cccc2N2CCC[C@@H]2CO)OCCCN1C1CC1 | x | x | x | x | 0.3 | x | x
COc1ccc(CN2CCNC(=O)C2CC(=O)O)cc1OC (stereo not drawn) | -1.8 | -0.1 | -0.1 | 3.2 | 12.4* | -1.4 | 0.4
Cc1ccc(C)c(N2CCN(c3cnn(-c4nc5ccccc5s4)c(=O)c3Cl)CC2)c1 | 5.2 | 0.4 | -0.2 | x | 9.3* | 3.5 | 6.5*
O=C(CCCc1ccccc1)N=C1SC2CS(=O)(=O)CC2N1c1ccccc1 (stereo not drawn) | 3.1 | 0.0 | -0.6 | x | -1.7 | x | x
CCOc1ccc(-c2cc(C(=O)N3CCCC3)c3ccccc3n2)cc1 | 14.6 | -0.1 | -0.3 | -16.3 | x | x | x
O=C(NN=Cc1cccc([N+](=O)[O-])c1)c1cc(-c2cccnc2)nc2ccccc12 | 2.1 | -0.2 | -0.3 | -11.3 | -1.0 | x | x
COC(=O)C12CCCN1C1C(=O)N(Cc3ccc(C(N)=O)cc3)CC1C2 (stereo not drawn) | x | x | x | x | -0.9 | x | x
COC(=O)CSc1nnc(CSc2nc(C)cc(C)n2)n1Cc1ccco1 | 0.4 | 0.0 | -1.3 | 10.3 | -2.0 | x | x
CCOC(=O)c1ccc(COC(=O)c2ccc3c(c2)-c2ccccc2C3=O)cc1 | 1.5 | 0.0 | -0.3 | -3.3 | 8.9* | -4.1 | 2.2
CC1(C)CC(=O)C=C(C2CC2)C1=O | x | x | x | x | -2.0 | x | x
O=C(Nc1cccc(-c2cn3cccnc3n2)c1)c1ccco1 | 32.6 | 0.1 | -0.1 | x | x | x | x
COC(=O)c1c(-c2cccnc2)csc1NC(=O)c1cc(C)on1 | 68.4* | 0.2 | -0.4 | x | 10.3* | 18.6* | 14.1*
Nc1ncnc2c1ncn2[C@@H]1O[C@H](CNCc2ccccc2)[C@@H](O)[C@H]1O | 0.2 | -0.1 | -0.3 | -8.6 | x | x | x
Cc1ccccc1C(=O)NC(CC(C)C)C(=O)OCc1cc(=O)n2cc(Br)ccc2n1 (stereo not drawn) | -1.2 | -0.1 | -1.0 | x | 9.4* | 4.6 | 8.8*
Cc1cc2oc(C(=O)Nc3nonc3C)c(C)c2cc1C | -3.4 | -0.3 | -0.3 | x | 8.9* | 7.3 | 11.0*
SMILES | AHR activator | Efflux pump mplx | TbMetRS inhib | TAG inh | SMARCA2 activ | SMARCA2 act conf | GAL4-VP16 Luc
CCOC(=O)C(NC(=O)c1ccc(F)cc1)(Nc1nnc(C)s1)C(F)(F)F (stereo not drawn) | 3.2 | -0.1 | -0.2 | -2.5 | -5.7 | x | x
O=C(O)c1ccc2c3c(cccc13)C(=O)N(c1ccccc1)C2=O | 3.5 | 0.0 | -0.8 | 6.3 | 0.6 | x | x
O=C(c1ccco1)N1CCN(Cc2c(F)cccc2Cl)CC1 | 1.1 | 0.0 | -1.5 | 16.5 | 8.8* | 6.9 | 7.9*
c1ccc(-c2nc3ccccc3nc2-c2ccc(CN3CCC(c4nc5ccccc5[nH]4)CC3)cc2)cc1 | x | x | x | x | 8.7* | -0.2 | 1.7
COC(=O)[C@]12C[C@H](CC(=O)NCCc3ccccc3OC)C(=O)N(Cc3ccccc3)C1=C[C@H](C(C)(C)C)O[C@@H]2C | x | x | x | x | -4.0 | x | x
CSc1ccc(C=NNC(=O)c2cc(-c3ccc(Cl)cc3)n[nH]2)cc1 | x | x | x | x | 3.7 | x | x
CCC(SC1=NCCS1)C(=O)Nc1nnc(-c2ccccc2OC)s1 (stereo not drawn) | 46.9 | 0.2 | -0.1 | 15.1 | -0.9 | x | x
O=c1c2cc(Cl)ccc2nc(-c2ccc([N+](=O)[O-])cc2)n1O | -0.4 | -0.1 | -0.2 | x | 0.5 | x | x
CC(=Nc1cccc(O)c1)c1sc2ccccc2c1O | 0.6 | 0.0 | -0.2 | x | 13.6* | 8.1* | 12.9*
C/C(=N\NC(=O)c1nn(C)cc1Cl)c1ccncc1 | 10.8 | 0.1 | -1.1 | x | 9.5* | -0.2 | -0.7
c1ccc(COc2ccc(OCCCN3CCCC3)cc2)cc1 | 0.5 | 0.4 | 0.3 | x | 8.7* | 7.4 | 9.8*
O=C(C1=C(O)C(=O)N(c2nccs2)C1c1ccccc1)c1cc2ccccc2o1 (stereo not drawn) | 23.5 | 0.0 | -1.1 | -16.5 | 14.1* | -1.2 | 3.4
C=CCn1c(-c2cccc(S(=O)(=O)N3CCOCC3)c2)n[nH]c1=S | x | x | -0.2 | -15.2 | -2.0 | x | x
CC(C)(C)c1ccc(-n2ncc3c2CCCC3NC(=O)c2csnn2)cc1 (stereo not drawn) | 7.4 | 0.0 | -0.7 | -12.2 | -0.8 | x | x
c1ccc(CSc2ccc(-c3ccc4c(c3)OCO4)nn2)cc1 | 73.6* | -0.1 | -1.5 | x | 10.9* | 7.9* | 5.0
O=c1oc(-c2ccc(O)c(O)c2)cc2cc(O)cc(O)c12 | 11.5 | -0.2 | -1.3 | x | 11.0* | 12.0* | 8.3*
CCn1c(SCC(=O)c2ccc(F)cc2)nnc1-c1ccoc1C | -3.7 | -0.2 | -0.4 | -14.9 | 9.6* | 4.3 | 2.2
Cc1ccc(-n2c(=O)[nH]c3c(C(N)=O)nc(C(C)C)nc32)cc1 | 16.7 | 0.0 | -0.6 | x | -0.8 | x | x
Cc1ccccc1NC(=O)c1onc2c1CCCC2 | 6.0 | 0.1 | -0.7 | -2.7 | 8.2* | 6.9 | 8.1*
